OXTR agonist = agonists of human oxytocin receptor; P30559; CHO-OTR cells, Fluo-8 calcium fluorescence; normalized: DMSO 0%, oxytocin 100%; activation, % at 3 µM; 0.32% of 320,000 active; AID 2435;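 active = activation above the mean of all tested compounds plus 3 SD, cutoff set per screening run, cut at about 20% in these data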;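 note: peak over basal fluorescence ratio from a 100 s FLIPR kinetic read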
TAAR1 antagonist = human TAAR1 antagonism | Q96RJ0 | CHO RD-HGA16 TAAR1, Fluo-8 calcium fluorescence, antagonist | inhibition, % at 3 µM | 1.5% of 360,000 active | AID 624466;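 active = inhibition above a per-plate cutoff, the mean inhibition of test compounds on that plate plus 3 SD, cut at about 49% in these data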;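 note: 0% = DMSO plus EC80 beta-PEA response and 100% = DMSO alone without agonist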
Target sequence (Q96RJ0 whole entry, looked up): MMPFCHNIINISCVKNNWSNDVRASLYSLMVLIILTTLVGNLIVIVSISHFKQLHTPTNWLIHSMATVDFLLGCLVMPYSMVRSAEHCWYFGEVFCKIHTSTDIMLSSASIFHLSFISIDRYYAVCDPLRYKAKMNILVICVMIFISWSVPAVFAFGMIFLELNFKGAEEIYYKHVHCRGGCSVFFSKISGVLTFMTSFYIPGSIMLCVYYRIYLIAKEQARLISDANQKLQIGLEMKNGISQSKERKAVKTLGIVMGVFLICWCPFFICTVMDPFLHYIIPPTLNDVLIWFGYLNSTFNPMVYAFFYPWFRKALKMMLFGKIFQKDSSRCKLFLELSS
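Material: CHO RD-HGA16 cells bearing hTAAR1; compound dosing: one-point dosing, 3 µM nominal final; schedule: dye loading 75 min at 37 °C, then 30 min room temperature; measured by: calcium fluorescence with Fluo-8; control set: vehicle and agonist controls; replication: n of 1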
TAAR1 agonist = human TAAR1 agonism | Q96RJ0 | CHO RD-HGA16 TAAR1, Fluo-8 calcium fluorescence; vehicle wells 0%, saturating PEA agonist 100% | activation, % at 3 µM | 0.99% of 360,000 active | AID 624467;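 active = activation above the mean activation of all test compounds in the run plus 3 SD, cut at about 38% in these data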
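Assay system – CHO-derived RD-HGA16 cells with stable Gα16 and human TAAR1 · Compound dosing – one-point dosing at 3 µM (nominal) · Incubation – 17-24 h seeding, 75 min 37 °C dye, 30 min RT · Measured by – kinetic Fluo-8 calcium fluorescence · Control set – DMSO vehicle as 0%, PEA at EC100 as 100% · Repeats – single well for each compound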
V1aR counter = V1a receptor agonism, counter-screen for OXTR agonists. 0.25% of 320,000 active. P37288. CHO-V1R cells, Fluo-8 calcium fluorescence, agonist mode; 0% DMSO, 100% 3 nM vasopressin. activation, % at 3 µM;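 active = activation above the mean activation of all tested compounds plus 3 SD, per screening run, cut at about 20% in these data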;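 note: signal is peak over basal fluorescence ratio across a 100 second FLIPR read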
OXTR potentiator = potentiators of human oxytocin receptor | P30559 | CHO-OTR cells, Fluo-8 calcium fluorescence, potentiator mode; 0% = oxytocin EC15, 100% = EC100 | activation, % at 3 µM | 0.061% of 320,000 active | AID 2445;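 active = activation above that plate's cutoff, the mean activation of tested compounds plus 3 SD, cut at about 6.6% in these data, passing the limit was not always enough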;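 note: 100% uses oxytocin at 75 nM as the full agonist control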
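Assay system: CHO cell line stably expressing human OTR. Reagent: EC15 oxytocin agonist. Dosing: single dose, 3.0 µM nominal final compound concentration. Timing: compound 6 min at room temperature before oxytocin, 100 s read. Signal: kinetic Fluo-8 calcium fluorescence. Controls: oxytocin EC15 low and EC100 high.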
Active calls of the source: *; nt = no result shown. In the library only some 2.3% were active in any assay of this set; here they are far more common.

SMILES	OXTR agonist	TAAR1 antagonist	TAAR1 agonist	V1aR counter	OXTR potentiator
CC1Nc2ncnc(N3CCc4ccccc4C3)c2N(Cc2ccccc2)C1=O (stereo not drawn)	nt	-10	39*	nt	nt
Cc1sc2c3ccsc3ccc2[n+]1C	0	2	26	1	-1
O=C1CC2(CCN(C(=O)c3ccc(F)c(F)c3)CC2)Oc2ccccc21	1	-12	0	2	-5
COc1ccc(C(=O)NC(=S)NNC(=O)c2cccnc2)cc1	-1	-2	-2	0	-8
C=CCn1c(SCC(=O)Nc2cc(C)on2)nnc1-c1ccncc1	nt	-1	1	nt	nt
FCCCOc1ccc(CN2CCN(c3ccccc3F)CC2)cc1	0	4	10	1	-8
CCc1ccc(-c2nc(CS(=O)CC(=O)NCc3ccco3)c(C)o2)cc1 (stereo not drawn)	-1	-12	-1	0	2
CC1CCN(c2ccc3c(c2)S(=O)(=O)c2cccc(C(=O)NC[C@@H]4CCCO4)c2C3=O)CC1	8	60*	31	5	-2
Cc1ccc(NC(=O)N(Cc2ccco2)C(C)c2ccco2)cc1C (stereo not drawn)	-2	-3	-1	-1	-3
Cc1cc(N2CCN(C)CC2)nc2ccc(NC(=S)N3CCN(c4cccc(Cl)c4)CC3)cc12	1	4	7	1	0
CN(C)S(=O)(=O)c1ccc(Nc2ccc(-c3ccc4c(c3)OCCO4)nn2)cc1	3	49*	16	2	-3
C#CCNC(=O)C[C@H]1C[C@@]2(C(=O)OC)C(=C[C@H](C3CCCC3)O[C@@H]2C)N(CCCCCCCC)C1=O	nt	-24	-2	nt	nt
CCn1c(SCc2ccc(C(=O)Nc3cc(C)cc(C)c3)cc2)nnc1-c1ccncc1	4	59*	22	1	-18
Cc1ccc(-n2nc3ccc(NC(=O)/C=C/c4ccco4)cc3n2)cc1	-1	9	1	-1	1
COc1cccc(-c2c(C(=O)N/N=C/c3ccc(C)o3)nnn2-c2nonc2N)c1	4	27	42*	4	-8
CN(CC(=O)Nc1ccc(OC(F)(F)F)cc1)C1CCCCC1	0	-13	14	-1	1
CCCCNc1c(-c2ccc(OC)c(Sc3ccc(OC)cc3)c2)nc2ccccn12	-1	nt	nt	2	-10
COCCCn1c(SCCc2ccccc2)nc2cc(OC)c(OC)cc2c1=N	-2	56*	11	-2	-10
Cc1ccsc1CNC(=O)C1(C)CCN1C(C)C (stereo not drawn)	nt	-26	1	nt	nt
Cc1nn(-c2ccccc2)c(C)c1NC(=O)COC(=O)c1cc(Br)ccc1O	0	61*	18	0	-8
Cc1cc(C)nc(/N=C(\N)Nc2ccc(S(=O)(=O)Nc3nc(C)cc(C)n3)cc2)n1	1	nt	nt	0	-1
Cc1ccccc1N=C1SC(CC(=O)Nc2ccc3ccccc3c2)C(=O)N1Cc1ccccn1 (stereo not drawn)	3	51*	10	4	-9
O=C(c1ncn(Cc2ccccc2)c1C(=O)N1CCc2ccccc2C1)N1CCc2ccccc2C1	-1	45	41*	0	-5
C=CC[C@H](CC(=O)N(CCO)Cc1ccccc1)C(=O)N[C@H](COC(=O)[C@@H](CC=C)Cc1ccc(F)cc1)C(C)(C)C	-1	51*	10	0	-1
O=C(CSc1ccc(-c2nc3ccccc3[nH]2)cn1)Nc1ccc(S(=O)(=O)N2CCCC2)cc1	1	51*	8	4	-8
SMILES	OXTR agonist	TAAR1 antagonist	TAAR1 agonist	V1aR counter	OXTR potentiator
O=C(NCCc1cn2ccccc2n1)c1cc(COc2ccc3ncccc3c2)on1	16	87*	21	13	-16
Cc1ccc2nc(C)c(CN3CCN(c4ccc([N+](=O)[O-])cc4Cl)CC3)n2c1	4	-12	43*	5	-13
CC(C)(C)OC(=O)N1CCC(CC2CC(c3ccccc3)=NO2)(C(=O)NCc2ccccc2)CC1 (stereo not drawn)	-1	30	7	0	4
COc1ccc(NC(=O)c2cc(-c3ccncc3)nc3ccc(Br)cc23)cc1OC	4	53*	15	2	-14
Cc1cccc(C)c1NC(=O)C1(C)CN(S(C)(=O)=O)CC(=O)N1C1CC1 (stereo not drawn)	nt	-8	2	nt	nt
Cc1ccc(-n2c(N)c(C#N)c(-c3ccc(Cl)cc3)c(C#N)c2=O)cc1	29*	-4	10	24*	-25
COC(=O)[C@]12CCCCC=C1N(Cc1ccccc1)C(=O)[C@H](CC(=O)N1CCCC1)C2	nt	56*	13	nt	nt
O=C(CN1CCc2ccccc2C1)Nc1cccc(S(=O)(=O)N2CCCC2)c1	0	-7	38*	0	-9
CCCCCCSc1ccc(-c2nc3ccc(Cl)cn3c2NCCCC)cc1OC	0	15	1	1	-4
COc1cc(N2CCCC2)c(OC)cc1/C=C(/C#N)c1cccc(F)c1	21*	nt	nt	21*	-12
O=C(CCS(=O)(=O)c1ccc2c(c1)NC(=O)CO2)NCc1ccccc1	0	-16	1	0	-2
COc1cc2[nH]c(C(=O)NCc3ccccc3)cc2c(OC)c1OC	-2	-7	2	0	-1
COc1cc(-c2cc(C(=O)Nc3ccc(S(=O)(=O)NCc4ccco4)cc3)c3ccccc3n2)cc(OC)c1OC	3	57*	22	6	-13
O=C(N/N=C/c1cccc(O)c1)c1ccc(-n2cnnn2)cc1	nt	-6	0	nt	nt
COc1cc(NC(=O)CCc2nnc3ccc(N4CCCCC4)nn23)cc(OC)c1OC	-1	-27	2	0	-21
Cc1ccc(C)c(-n2sc3ccc(F)cc3c2=O)c1	17	51*	45*	9	-8
COc1ccc(-c2csc(NC(=O)C3=NN(c4ccccc4)C(=O)CC3)n2)cc1	5	57*	18	5	-11
CSc1nnc(C)c(=O)n1COC(=O)COc1ccc(Cl)cc1Cl	0	-1	3	1	-4
COc1ccccc1CCNC(=O)C(=O)NCC1OCCN1S(=O)(=O)c1ccc(F)cc1 (stereo not drawn)	-2	-18	39*	0	-4
CC(C)c1c(C(=O)N/N=C/c2ccco2)nnn1-c1nonc1N	2	-6	43*	5	-2
COC(=O)CN1C(=O)S/C(=C/c2ccc(N3CCCCC3)o2)C1=O	8	60*	100*	3	-5
Cc1cc(-c2n[nH]c(=S)n2/N=C/c2ccc(Cl)c([N+](=O)[O-])c2)n[nH]1	0	-22	4	0	-5
CCOc1ccc2nc(N(CCCN(C)C)C(=O)c3ccc(S(=O)(=O)N4CCc5ccccc5C4)cc3)sc2c1	13	38	43*	10	-10
